Experimental data from ChEMBL document CHEMBL1126740, “(S)- and (R)-8-(di-n-propylamino)-6,7,8,9-tetrahydro-3H-benz[e]indole-1-carbaldehyde: a new class of orally active 5-HT1A-receptor agonists” (J Med Chem, 1993).
The source made the active and inactive calls. The calls are words filed in the database; no cut-off is given here.

Tests used:
D(2) dopamine receptor = D(2) dopamine receptor (Rattus norvegicus, UniProt P61169); assay: Displacement of [3H]spiperone from dopamine receptor D2
Summary of the method: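 Rat striatal membranes in 50 mM potassium phosphate buffer (3 mg original tissue) incubated with 0.5 nM [3H]spiperone for 10 min at 37 °C. Nonspecific binding was defined with 10 μM 6,7-ADTN. Ki was calculated by Cheng–Prusoff; triplicates, 3–7 experiments.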

Rattus norvegicus [1] = assay: In vivo evaluation for 5-HTP accumulation in the limbic system in male rats (po); type: functional
Summary of the method: (§1)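 Male Sprague-Dawley rats were pretreated with reserpine 5 mg/kg sc 18 h before dosing. DOPA and 5-HTP in limbic system, striatum and hemispheres were measured by HPLC with electrochemical detection. Dose-response curves used 4–6 dose levels (n = 4) for each region; ED50 was estimated graphically. Partial responses are given as the maximal % reduction at the highest dose tested.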

Rattus norvegicus [2] = assay: Maximal reduction in percent (Partial response) of DOPA accumulation rat limbic system at highest test dose of 61 uM/Kg (po); type: functional
Rattus norvegicus [3] = assay: In vivo evaluation for 5-HTP accumulation in the corpus striatum in male rats (po); type: functional; summary of the method: as §1
Rattus norvegicus [4] = assay: Maximal reduction in percent (Partial response) of DOPA accumulation rat hemispheres at highest test dose of 61 uM/Kg (po); Inactive; type: functional, organism-based; summary of the method: as §1
Rattus norvegicus [5] = assay: In vivo evaluation for 5-HTP accumulation in the corpus striatum in male rats.(sc); type: functional
Summary of the method: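 Male Sprague-Dawley rats (200–300 g), reserpine-pretreated (5 mg/kg sc, 18 h before). Test drug was given sc in 4–6 doses (n = 4 per dose), with separate curves per brain area. 5-HTP in corpus striatum was measured by HPLC with electrochemical detection. ED50 was read from the dose–response curve.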

[6] = Area under curve at 20 uM/dg administered perorally; type: ADME; settings: po
Summary of the method: (§2)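 Male Sprague-Dawley rats (300 g) carrying arterial catheters, used 24 h after surgery; animals dosed orally were starved 18 h beforehand. Blood was sampled at intervals up to 12 h after dosing. Drug levels were measured by HPLC with fluorescence detection (ex 285, em 365) or by GC/MS, calibrated against spiked blank blood. AUC was taken from concentration-time curves; n = 4–6.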

[7] = Time taken to reach the maximum concentration of compound at 1 uM/dg administered intravenously; type: ADME, organism-based; settings: in vivo, iv
Summary of the method: (§3)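 Male Sprague-Dawley rats (300 g) with arterial catheters, used 24 h after surgery; rats dosed orally were starved 18 h. Drug was given po or iv. Blood (100–250 μL) was sampled at intervals up to 12 h and assayed by HPLC-fluorescence (ex 285, em 365) or GC/MS against spiked blank-blood standard curves. Cmax and tmax were taken from concentration–time curves; n = 4–6.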

Rattus norvegicus [8] = assay: In vivo evaluation for DOPA accumulation in the corpus striatum in male rats at highest test dose of 45 uM/Kg; inactive; type: functional, organism-based; summary of the method: as §1
Rattus norvegicus [9] = assay: Maximal reduction in percent (Partial response) of DOPA accumulation rat corpus striatum at highest test dose of 61 uM/Kg (po); type: functional; summary of the method: as §1
Rattus norvegicus [10] = assay: In vivo evaluation for 5-HTP accumulation in the limbic system in male rats (sc); type: functional; summary of the method: as §1
[11] = Maximum concentration of the drug at 1 umol/dg administered intravenously; type: ADME, organism-based; parameters: route intravenous; settings: in vivo, iv
Summary of the method: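 Male Sprague-Dawley rats (300 g) with arterial catheters were dosed 24 h after surgery; orally dosed rats were starved 18 h beforehand. Blood was sampled at intervals up to 12 h and analysed by HPLC with fluorescence detection (ex 285, em 365) or by GC/MS. Cmax is in pmol/mL and tmax in min, mean ± SEM, n = 4–6.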

Rattus norvegicus [12] = assay: In vivo evaluation for 5-HTP accumulation in the hemispheres in male rats (po); type: functional; summary of the method: as §1
Rattus norvegicus [13] = assay: In vivo evaluation for DOPA accumulation in the hemispheres in male rats at highest test dose of 45 uM/Kg; inactive; type: functional, organism-based; summary of the method: as §1
[14] = Half life of compound at 1 uM/dg administered intravenously; type: ADME, organism-based; settings: in vivo, iv; summary of the method: as §2
[15] = Area under curve at 1 uM/dg administered intravenously; type: ADME; settings: iv; summary of the method: as §2
Rattus norvegicus [16] = assay: In vivo evaluation for DOPA accumulation in the limbic system in male rats at highest test dose of 45 uM/Kg; inactive; type: functional, organism-based; summary of the method: as §1
Rattus norvegicus [17] = assay: In vivo evaluation for 5-HTP accumulation in the hemispheres in male rats (sc); type: functional; summary of the method: as §1
[18] = Bioavailability in rat; type: ADME, organism-based; settings: in vivo
Summary of the method: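 Blood was drawn at intervals up to 12 h and assayed by HPLC-fluorescence or GC/MS against spiked blank-blood standards. F is the ratio of oral to intravenous areas under the blood concentration-time curves; n = 4–6.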

Rattus norvegicus [19] = organism: Rattus norvegicus; assay: Compound was tested for 5-HT behavioral response in reserpine pretreated rats; +5HT syndrome; type: functional, organism-based
Summary of the method: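 Male Sprague-Dawley rats (200–300 g) were given reserpine 5 mg/kg sc 18 h before testing, then the test drug sc in the neck (n = 4). Motor activity was recorded by photocells for 30 min, with gross behaviour observed throughout. 5-HT syndrome: flat body posture, extended limbs, reciprocal forepaw treading. DA response: locomotion and stereotypies.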

[20] = Maximum concentration of the drug at 20 umol/dg administered perorally; type: ADME, organism-based; parameters: route oral; settings: in vivo, po; summary of the method: as §3

D(2) dopamine receptor, sequence (P61169 whole entry): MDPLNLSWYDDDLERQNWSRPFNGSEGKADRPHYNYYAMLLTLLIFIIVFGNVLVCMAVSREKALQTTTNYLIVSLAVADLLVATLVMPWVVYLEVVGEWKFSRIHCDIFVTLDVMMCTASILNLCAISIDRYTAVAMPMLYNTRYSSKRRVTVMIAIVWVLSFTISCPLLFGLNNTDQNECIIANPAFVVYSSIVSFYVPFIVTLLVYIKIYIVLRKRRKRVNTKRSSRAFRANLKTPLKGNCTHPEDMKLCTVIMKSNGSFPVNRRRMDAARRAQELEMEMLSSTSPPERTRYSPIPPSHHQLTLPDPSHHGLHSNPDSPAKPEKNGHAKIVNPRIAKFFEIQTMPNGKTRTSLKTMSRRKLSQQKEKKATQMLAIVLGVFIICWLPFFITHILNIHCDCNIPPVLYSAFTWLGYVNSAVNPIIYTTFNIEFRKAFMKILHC

## CCCN(CCC)C1CCc2cccc(O)c2C1 (racemic) [8-OH-DPAT]
D(2) dopamine receptor
  Ki: 1.36 µM
Rattus norvegicus [1]
  ED50: 3 µmol/kg
Rattus norvegicus [2]
  Reduction: 35%
Rattus norvegicus [3]
  ED50: 7.9 µmol/kg
Rattus norvegicus [4]
  Reduction: inactive
Rattus norvegicus [5]
  ED50: 0.052 µmol/kg
[6]
  AUC: 104 pM/h/g
[7]
  Tmax at 1 µM: 3 min
Rattus norvegicus [8]
  ED50: inactive
Rattus norvegicus [9]
  Reduction: 43%
Rattus norvegicus [10]
  ED50: 0.052 µmol/kg
[11]
  Cmax: 344 pM ml-1
Rattus norvegicus [12]
  ED50: 7.9 µmol/kg
Rattus norvegicus [13]
  ED50: inactive
[14]
  half-life: 72 min
[15]
  AUC: 213 pM/h/g
Rattus norvegicus [16]
  ED50: inactive
Rattus norvegicus [17]
  ED50: 0.063 µmol/kg
[18]
  bioavailability: 2.4%
Rattus norvegicus [19]
  Behavioral response: Active
[20]
  Cmax: 63 pM ml-1
